Test results: ChEMBL document CHEMBL1152449, “6-methyl-2,4-disubstituted pyridazin-3(2H)-ones: a novel class of small-molecule agonists for formyl peptide receptors” (J Med Chem, 2009); call rule not given here

Columns and labels:
fMet-Leu-Phe receptor [1] = target: T1, fMet-Leu-Phe receptor (Homo sapiens, UniProt P21462); test: Agonist activity at FPR1 in human neutrophiles assessed as induction of intracellular calcium flux by FLIPR3 calcium assay; type: functional, cell-based
T1 sequence (P21462 whole entry): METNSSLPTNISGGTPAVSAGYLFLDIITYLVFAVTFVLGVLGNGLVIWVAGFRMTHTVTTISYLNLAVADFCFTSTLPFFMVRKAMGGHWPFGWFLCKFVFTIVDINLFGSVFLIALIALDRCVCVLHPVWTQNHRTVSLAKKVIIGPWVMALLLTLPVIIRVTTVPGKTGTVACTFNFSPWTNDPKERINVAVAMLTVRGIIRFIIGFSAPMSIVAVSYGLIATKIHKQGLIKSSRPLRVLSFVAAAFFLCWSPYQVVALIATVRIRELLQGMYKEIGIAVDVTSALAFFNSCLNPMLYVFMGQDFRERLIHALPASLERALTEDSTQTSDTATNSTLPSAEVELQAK

[2] = target: T2, N-formyl peptide receptor 2 (Homo sapiens, UniProt P25090); test: Agonist activity at FPRL1 expressed in human HL60 cells assessed as induction of intracellular calcium flux by FLIPR3 calcium assay; type: functional, cell-based; conditions: hl-60
T2 sequence (P25090 whole entry): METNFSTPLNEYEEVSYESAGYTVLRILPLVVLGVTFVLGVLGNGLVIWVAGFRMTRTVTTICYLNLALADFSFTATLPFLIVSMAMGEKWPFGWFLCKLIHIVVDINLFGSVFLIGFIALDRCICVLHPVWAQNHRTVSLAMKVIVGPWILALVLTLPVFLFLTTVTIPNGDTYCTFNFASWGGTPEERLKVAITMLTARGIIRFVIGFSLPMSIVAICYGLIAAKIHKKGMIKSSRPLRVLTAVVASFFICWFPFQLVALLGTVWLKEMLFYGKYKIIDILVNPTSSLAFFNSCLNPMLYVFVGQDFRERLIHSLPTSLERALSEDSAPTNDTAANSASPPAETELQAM
Summary of the method: (§1)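 HL-60 cells stably transfected with the receptor, grown in RPMI with 10% heat-inactivated FCS, 10 mM HEPES, antibiotics and G418 (1 mg/mL). They were then washed, resuspended in HBSS+ (2 × 10^5 cells/well) and read on a FlexStation II.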

[3] = target: T3, N-formyl peptide receptor 3 (Homo sapiens, UniProt P25089); test: Agonist activity at FPRL2 expressed in human HL60 cells assessed as induction of intracellular calcium flux by FLIPR3 calcium assay; type: functional, cell-based; conditions: hl-60; summary of the method: as §1
T3 sequence (P25089 whole entry): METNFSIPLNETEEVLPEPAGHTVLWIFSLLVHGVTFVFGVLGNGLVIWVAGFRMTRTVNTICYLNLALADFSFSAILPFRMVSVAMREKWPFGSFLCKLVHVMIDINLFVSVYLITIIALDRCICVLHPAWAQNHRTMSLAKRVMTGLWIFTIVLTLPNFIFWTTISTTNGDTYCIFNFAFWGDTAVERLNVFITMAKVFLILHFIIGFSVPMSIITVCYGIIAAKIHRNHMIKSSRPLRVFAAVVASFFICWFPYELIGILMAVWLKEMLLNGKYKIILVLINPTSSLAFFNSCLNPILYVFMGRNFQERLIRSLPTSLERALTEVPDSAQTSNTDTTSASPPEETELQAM

[4] = target: T4, fMet-Leu-Phe receptor (Homo sapiens) (UniProt P21462); test: Agonist activity at FPR1 expressed in human HL60 cells assessed as induction of intracellular calcium flux by FLIPR3 calcium assay relative to N-formyl-methionyl-leucyl-phenylalanine; type: functional, cell-based; conditions: HL-60
T4 sequence (whole entry): T1 sequence (P21462 whole entry)

fMet-Leu-Phe receptor [5] = target: T1, fMet-Leu-Phe receptor; test: Agonist activity at FPR1 expressed in human HL60 cells assessed as induction of intracellular calcium flux by FLIPR3 calcium assay; type: functional, cell-based, HL-60; summary of the method: as §1

| EC50 (fMet-Leu-Phe receptor [5]; hl-60) | SMILES | EC50 (fMet-Leu-Phe receptor [1]) | EC50 [2] | EC50 [3] | Activity [4] | EC50 (fMet-Leu-Phe receptor [5]; read-out: EC50) |
| --- | --- | --- | --- | --- | --- | --- |
| – | COc1cccc(Cc2cc(C)nn(CC(=O)Nc3ccc4c(c3)OCO4)c2=O)c1 | 3600 nM | Not Active | Not Active | 50% | 2300 nM |
| Not Active | COc1cccc(Cc2cc(C)nn(CC(=O)c3ccc(Br)cc3)c2=O)c1 | – | Not Active | Not Active | – | – |
